# Measured values published in ChEMBL document CHEMBL4699398, “The synthesis and biological evaluation of sanguinarine derivatives as anti-non-small cell lung cancer agents” (RSC Med Chem, 2020).
# Activity calls are given as the source filed them. No cut-off for these calls is given here.
# Tests used:
# A549 [1] = assay: Induction of cell cycle arrest in human A549 cells assessed as accumulation in G0/G1 phase at 1 uM incubated for 24 hrs by […] propidium iodide staining based flow cytometry (reference value: 63.11 %); format: functional
# NCI-H1975 [2] = assay: Induction of cell cycle arrest in human H1975 cells assessed as accumulation in G0/G1 phase at 1 uM incubated for 24 hrs by […] propidium iodide staining based flow cytometry (reference value: 62.86 %); format: functional
# NCI-H1975 [3] = assay: Induction of cell cycle arrest in human H1975 cells assessed as accumulation in G0/G1 phase at 3 uM incubated for 24 hrs by […] propidium iodide staining based flow cytometry (reference value: 62.86 %); format: functional
# A549 [4] = assay: Induction of cell cycle arrest in human A549 cells assessed as accumulation in S phase at 1 uM incubated for 24 hrs by […] propidium iodide staining based flow cytometry (reference value: 14.16 %); format: functional
# NCI-H1975 [5] = assay: Induction of cell cycle arrest in human H1975 cells assessed as accumulation in S phase at 1 uM incubated for 24 hrs by […] propidium iodide staining based flow cytometry (reference value: 14.13 %); format: functional
# A549 [6] = assay: Induction of cell cycle arrest in human A549 cells assessed as accumulation in G2/M phase at 0.3 uM incubated for 24 hrs by […] propidium iodide staining based flow cytometry (reference value: 22.46 %); format: functional
# A549 [7] = assay: Induction of cell cycle arrest in human A549 cells assessed as accumulation in G2/M phase at 1 uM incubated for 24 hrs by […] propidium iodide staining based flow cytometry (reference value: 22.46 %); format: functional
# A549 [8] = assay: Induction of cell cycle arrest in human A549 cells assessed as accumulation in G2/M phase at 3 uM incubated for 24 hrs by […] propidium iodide staining based flow cytometry (reference value: 22.46 %); format: functional
# A549 [9] = assay: Induction of apoptosis in human A549 cells assessed as viable cells at 0.3 uM after 48 hrs by Annexin V-FITC/7-AAD staining based flow cytometric method (reference value: 93.10 %); format: functional; conditions: read-out: Activity
# A549 [10] = assay: Induction of apoptosis in human A549 cells assessed as early apoptotic cells at 0.3 uM after 48 hrs by Annexin V-FITC/7-AAD staining based flow cytometric method (reference value: 3.26 %); format: functional
# A549 [11] = assay: Induction of apoptosis in human A549 cells assessed as late apoptotic cells at 0.3 uM after 48 hrs by Annexin V-FITC/7-AAD staining based flow cytometric method (reference value: 2.94 %); format: functional
# NCI-H1975 [12] = assay: Induction of apoptosis in human H1975 cells assessed as viable cells at 0.3 uM after 48 hrs by Annexin V-FITC/7-AAD staining based flow cytometric method (reference value: 88.02 %); format: functional; conditions: read-out: Activity
# A549 [13] = assay: Induction of apoptosis in human A549 cells assessed as necrotic cells at 0.3 uM after 48 hrs by Annexin V-FITC/7-AAD staining based flow cytometric method (reference value: 0.70 %); format: functional
# A549 [14] = assay: Induction of apoptosis in human A549 cells assessed as viable cells at 1 uM after 48 hrs by Annexin V-FITC/7-AAD staining based flow cytometric method (reference value: 93.10 %); format: functional; conditions: read-out: Activity
# A549 [15] = assay: Induction of apoptosis in human A549 cells assessed as late apoptotic cells at 1 uM after 48 hrs by Annexin V-FITC/7-AAD staining based flow cytometric method (reference value: 2.94 %); format: functional
# A549 [16] = assay: Induction of apoptosis in human A549 cells assessed as viable cells at 3 uM after 48 hrs by Annexin V-FITC/7-AAD staining based flow cytometric method (reference value: 93.10 %); format: functional; conditions: read-out: Activity
# A549 [17] = assay: Induction of apoptosis in human A549 cells assessed as early apoptotic cells at 3 uM after 48 hrs by Annexin V-FITC/7-AAD staining based flow cytometric method (reference value: 3.26 %); format: functional
# NCI-H1975 [18] = assay: Induction of apoptosis in human H1975 cells assessed as late apoptotic cells at 1 uM after 48 hrs by Annexin V-FITC/7-AAD staining based flow cytometric method (reference value: 4.63 %); format: functional
# NCI-H1975 [19] = assay: Induction of apoptosis in human H1975 cells assessed as viable cells at 3 uM after 48 hrs by Annexin V-FITC/7-AAD staining based flow cytometric method (reference value: 88.02 %); format: functional; conditions: read-out: Activity
# A549 [20] = assay: Induction of apoptosis in human A549 cells assessed as increase in cleaved PARP level at 0.1 to 3 uM after 24 hrs by Western blot analysis; format: functional, cell-based; conditions: dose microM 0.1-3, time 24.0 hrs
# Summary of the method: (§1)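 After treatment, cells harvested and lysed in RIPA buffer; equal protein loaded on 12% SDS-PAGE and transferred to PVDF; blocked in 5% milk 2 h at room temperature; primary antibodies (AKT, p-AKT, cleaved caspase-3, cleaved caspase-9, PARP; GAPDH loading control) overnight at 4 °C; HRP secondaries 2 h at room temperature; chemiluminescent detection.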
# NCI-H1975 [21] = assay: Induction of apoptosis in human H1975 cells assessed as increase in cleaved PARP level at 0.1 to 3 uM after 24 hrs by Western blot analysis; format: functional, cell-based; conditions: dose microM 0.1-3, time 24.0 hrs; summary of the method: as §1
# A549 [22] = assay: Induction of apoptosis in human A549 cells assessed as increase in cleaved caspase-3 level at 0.1 to 3 uM incubated for 24 hrs by Western blot analysis; format: functional, cell-based; conditions: dose microM 0.1-3, time 24.0 hrs; summary of the method: as §1
# NCI-H1975 [23] = assay: Induction of apoptosis in human H1975 cells assessed as increase in cleaved caspase-3 level at 0.1 to 3 uM incubated for 24 hrs by Western blot analysis; format: functional, cell-based; conditions: dose microM 0.1-3, time 24.0 hrs; summary of the method: as §1
# A549 [24] = assay: Induction of apoptosis in human A549 cells assessed as increase in cleaved caspase-9 level at 0.1 to 3 uM incubated for 24 hrs by Western blot analysis; format: functional, cell-based; conditions: dose microM 0.1-3, time 24.0 hrs; summary of the method: as §1
# NCI-H1975 [25] = assay: Induction of apoptosis in human H1975 cells assessed as increase in cleaved caspase-9 level at 0.1 to 3 uM incubated for 24 hrs by Western blot analysis; format: functional, cell-based; conditions: dose microM 0.1-3, time 24.0 hrs; summary of the method: as §1
# A549 [26] = assay: Induction of apoptosis in human A549 cells assessed as increase in Akt level at 0.1 to 3 uM incubated for 24 hrs by Western blot analysis; format: functional, cell-based; conditions: dose microM 0.1-3, time 24.0 hrs; summary of the method: as §1
# NCI-H1975 [27] = assay: Induction of apoptosis in human H1975 cells assessed as increase in Akt level at 0.1 to 3 uM incubated for 24 hrs by Western blot analysis; format: functional, cell-based; conditions: dose microM 0.1-3, time 24.0 hrs; summary of the method: as §1
# A549 [28] = assay: Induction of apoptosis in human A549 cells assessed as increase in phosphorylated Akt level at 0.1 to 3 uM incubated for 24 hrs by Western blot analysis; format: functional, cell-based; conditions: dose microM 0.1-3, time 24.0 hrs; summary of the method: as §1
# NCI-H1975 [29] = assay: Induction of apoptosis in human H1975 cells assessed as increase in phosphorylated Akt level at 0.1 to 3 uM incubated for 24 hrs by Western blot analysis; format: functional, cell-based; conditions: dose microM 0.1-3, time 24.0 hrs; summary of the method: as §1
# A549 [30] = assay: Induction of apoptosis in human A549 cells assessed as increase in ROS production incubated for 20 mins by DCFH-DA staining based flow cytometry analysis; format: functional, cell-based; conditions: dose microM 0.3-3, time 20.0 min
# Summary of the method: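 At 20 min after compound treatment, cells washed in PBS and loaded with 10 μM DCFH-DA in phenol red-free DMEM for 30 min at 37 °C in the dark; washed three times with PBS; DCF fluorescence of ROS-positive cells measured by flow cytometry with excitation at 488 nm.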
smiles,measurement,setting,value
CN1c2c(ccc3cc4c(cc23)OCO4)-c2ccc3c(c2C1N1CCOCC1)OCO3 (stereo not given),Activity,A549 [1],70.03%
same,Activity,NCI-H1975 [2],67.32%
same,Activity,NCI-H1975 [3],77.7%
same,Activity,A549 [4],15.64%
same,Activity,NCI-H1975 [5],12.43%
same,Activity,A549 [6],20.27%
same,Activity,A549 [7],14.29%
same,Activity,A549 [8],13.56%
same,viability at 0.3 µM,A549 [9],79.4%
same,Activity,A549 [10],4.92%
same,Activity,A549 [11],6.92%
same,viability at 0.3 µM,NCI-H1975 [12],82.5%
same,Activity,A549 [13],8.73%
same,viability at 1 µM,A549 [14],78.3%
same,Activity,A549 [15],9.4%
same,viability at 3 µM,A549 [16],0.71%
same,Activity,A549 [17],3.91%
same,Activity,NCI-H1975 [18],19.17%
same,viability at 3 µM,NCI-H1975 [19],1.8%
same,Activity,A549 [20],Active
same,Activity,NCI-H1975 [21],Active
same,Activity,A549 [22],Active
same,Activity,NCI-H1975 [23],Active
same,Activity,A549 [24],Active
same,Activity,NCI-H1975 [25],Active
same,Activity,A549 [26],Active
same,Activity,NCI-H1975 [27],Active
same,Activity,A549 [28],Active
same,Activity,NCI-H1975 [29],Active
same,Activity,A549 [30],Dose-dependent effect
